According to PubChem BioAssay AID588621 (Sanford-Burnham Center for Chemical Genomics, 2011):
The whole screen tested about 360,000 compounds, of which about 890 (0.25%) were called active.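 Rule for the calls: active = inhibition at 20 µM, scaled per plate between control wells, above about 37% (limit read from the data); inactive = the rest.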 For the sample, actives were picked, then their nearest neighbours and some compounds at random.

molecular target: Tyrosine-protein phosphatase non-receptor type 5 (Homo sapiens) (UniProt P54829); assay: STEP phosphatase inhibitors, primary screen, biochemical, fluorescence intensity, uHTS (AID 588621); details: recombinant STEP, OMFP fluorogenic substrate, at 20 µM, active compounds read high;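 note: 0% = DMSO with enzyme and substrate and 100% = substrate only without enzyme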
Procedure, shortened: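 Material: STEP (striatal-enriched tyrosine phosphatase) enzyme, cell-free | Medium: 50 mM Bis-Tris pH 6.0 with 2.5 mM DTT and 0.005% Tween 20 | Read-out: Percent inhibition scaled to no-enzyme and uninhibited-enzyme controls, plate-pattern corrected | Signal: Fluorescence read at 480 nm ex / 540 nm em | Times: 20 min reaction, room temperature, in the dark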

Sequence of Tyrosine-protein phosphatase non-receptor type 5 (Homo sapiens) (P54829 whole entry, looked up): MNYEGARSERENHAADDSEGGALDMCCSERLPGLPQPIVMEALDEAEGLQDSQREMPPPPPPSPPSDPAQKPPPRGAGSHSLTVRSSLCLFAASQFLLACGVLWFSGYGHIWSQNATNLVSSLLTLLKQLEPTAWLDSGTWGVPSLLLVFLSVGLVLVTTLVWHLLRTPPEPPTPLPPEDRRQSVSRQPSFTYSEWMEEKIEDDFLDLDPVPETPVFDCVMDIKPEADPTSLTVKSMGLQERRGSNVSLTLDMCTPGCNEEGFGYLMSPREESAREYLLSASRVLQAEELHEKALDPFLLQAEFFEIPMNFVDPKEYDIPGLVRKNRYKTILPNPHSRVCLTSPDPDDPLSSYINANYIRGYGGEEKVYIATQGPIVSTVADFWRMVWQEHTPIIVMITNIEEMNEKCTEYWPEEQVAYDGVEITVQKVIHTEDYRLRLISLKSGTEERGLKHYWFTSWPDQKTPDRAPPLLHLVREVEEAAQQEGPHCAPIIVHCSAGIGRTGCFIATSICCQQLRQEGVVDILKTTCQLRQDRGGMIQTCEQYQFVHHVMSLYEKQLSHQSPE

inhibition, active:
COCc1c(C(=O)N/N=C/C2CC=CCC2)nnn1-c1nonc1N (stereo unspecified) 44.4%
Cn1c2ccccc2c(=O)c2c(=O)n(Cc3ccco3)c(COc3ccccc3)nc21 70.7%
O=c1ccc2c(-c3ccccc3S(=O)(=O)O)c3ccc(O)c(O)c3oc-2c1O 96.8%
Cc1ccc(OCC(=O)Nc2ccc(-c3nc4ncccc4o3)cc2)cc1 54.1%
Cc1cccc(-n2c(N)c(C(=O)N3CCN(C)CC3)sc2=S)c1 90.4%
COc1ccc2[nH]c(=O)c(-c3noc(-c4ccc(F)cc4)n3)cc2c1 95.7%
O=S(=O)(Nc1ccccc1Cl)c1cccc2nsnc12 52.9%
O=C(NN=Cc1ccccc1O)NN=Cc1ccccc1O 59.1%
CC(=NNC(=S)N1CCCCCC1)c1ccccn1 54.5%
C/C=C/C(=O)Nc1ccc(N2CCN(c3ccc(C(F)(F)F)cn3)CC2)nc1 78.9%
O=C(COc1cccc(F)c1)Oc1ccc(C(=O)c2ccccc2)cc1 89.8%
Cc1ccccc1CC1(CO)CCCN(C(=O)c2cc(-c3ccccc3)no2)C1 (stereo unspecified) 120%
Cc1ccc(NC(=O)COc2ccc(/C=N\NC(=O)c3cccnc3)cc2)cc1C 93%
COCCN(C(=S)Nc1ccccc1OC)C1CCN(C(C)C)CC1 44.6%
C=CC1=C(C(=O)O)N2C(=O)[C@@H](NC(=O)/C(=N\OCC(=O)O)c3csc(N)n3)[C@H]2SC1 85.4%
CCc1ccc(NC(=O)CS(=O)CC(=O)NCCCc2ccccc2)cc1 (stereo unspecified) 41.6%

inhibition, inactive:
COc1ccc(CCNC(=O)Nc2ccc3c(c2)c(=O)n(C)n3C)cc1OC 1.1%
CSc1ccc(C#N)cc1NC(=O)c1ccc(Cl)cc1 -9.6%
CC1CN(C(=O)COC(=O)c2cccc(NS(=O)(=O)c3ccccc3)c2)CC(C)O1 (stereo unspecified) 0.4%
CCCn1c(C2CCCN2c2nc(-c3ccc(C)cc3)cs2)nc2cc(Cl)c(N3CCCCC3)cc21 (stereo unspecified) 3.4%
COc1cccc(/C=C/C(=O)OCC(=O)N2CCCc3ccccc32)c1 -1.7%
C=CCn1c(=S)[nH]c2scc(-c3ccco3)c2c1=O 13.1%
O=C(NCc1ccco1)C1CCCN(S(=O)(=O)c2ccccc2)C1 (stereo unspecified) 2.1%
CCOC(=O)CCc1c(C)c2ccc(OCc3nn[nH]n3)c(C)c2oc1=O 2.9%
CCCCNC1(C#N)CCN(Cc2ccccc2)CC1 -2.5%
Cc1ccc(-c2csc(N3CCN(c4cc5c(cc4Cl)nc(-c4ccncc4)n5CCOCCO)CC3)n2)cc1 2.3%
Cc1c(CCC(=O)O)c(=O)oc2cc(OCc3ccc(Br)cc3)ccc12 5.4%
O=C(CCN1C(=O)c2ccncc2C1=O)Nc1cc(F)ccc1F -2.7%
CCc1cc(-c2nnn(CCC3COCCO3)c2CC)ccc1-c1cn(Cc2ccc3ccccc3c2)nn1 (stereo unspecified) 2.9%
CCCc1nc(-c2cc3cc(C)ccc3[nH]c2=O)no1 3.2%
Cc1cccc(OCC(=O)NCCNC(=O)c2cccnc2)c1 0.6%
Cc1ccc(C(=O)N(CC(=O)NC2CCCC2)c2ccc(F)cc2)s1 -0.9%
O=c1nc(N2CCOCC2)nc2n1CCO2 4.3%
COc1cccc(-c2cnc(C(O)c3ccccc3OC)[nH]2)c1 (stereo unspecified) -2.4%
c1ccc(-c2ccnc3nc(-n4cccc4)nn23)cc1 -3.2%
Cc1ccc(C(C)(C)C)c(OCCCCN2CCCC2)c1 -0.8%
CCOC(=O)C/C(C)=N\Nc1ccc([N+](=O)[O-])cc1[N+](=O)[O-] 2.8%
CNc1cncc(-c2ccc(NS(C)(=O)=O)cc2)n1 4.2%
CN1CCN(C(=O)c2ccccc2NC(=O)COc2ccccc2Cl)CC1 -2.4%
S=C(Nc1ccc2c(c1)OCO2)N1CCCC1 -3.3%
COc1ccc(/C=N/NC(=O)Cn2cc(C(F)(F)F)ccc2=O)cc1 -2.6%
CCCCNC(=O)c1c[nH]c2ccc(S(=O)(=O)Nc3ccc(OCC)cc3)cc2c1=O 4.4%
O=C(NCc1ccccc1)C(c1cccnc1)N(C(=O)c1csnn1)c1ccc(F)cc1 (stereo unspecified) 2.3%
O=C1CCC(C(=O)Nc2ccc(OC(F)F)cc2)N1 (stereo unspecified) 1.3%
CN(C)c1ccc(CNC23CN4CN(CN(C4)C2)C3)cc1 -4.8%
COc1ccc(S(=O)(=O)NC(C)C(=O)NCc2ccncc2)cc1Cl (stereo unspecified) -1.3%
COc1ccc(NS(=O)(=O)c2cccc3nsnc23)cc1Cl -1.2%
CCc1cccc(NC(=S)N(CCN(C)C)C2CCN(C(C)C)CC2)c1 4.4%
O=S(=O)(NCC1CN(S(=O)(=O)c2ccc3c(c2)OCCO3)C1)c1c(F)cccc1F -0.5%
O=C(N/N=C\c1cccc(Br)c1)c1ccccc1-n1cccc1 -2.3%
CCC(=O)c1cc2c(cc1NC(=O)c1cccs1)OCCO2 -2.5%
CCc1ccc(C(=O)CSc2nnc(C)c(=O)[nH]2)cc1 -1%
CCOC(=O)C1=C(O)/C(=C/c2ccc(OCC(=O)Nc3ccc(C)cc3)cc2)N=C1C 14.9%
CCc1cccc(C)c1N(C(=O)Cn1c(CO)nc2ccccc21)C(C)COC (stereo unspecified) -4.3%
CCO[C@H]1OC(C(=O)N2CCCCCCC2)=C[C@@H](c2ccc(C(F)(F)F)cc2)[C@@H]1CCCO 0.1%
O=C(COC(=O)COc1cccc(F)c1)NCC1CCCCC1 -3.8%
CC1=CC(C)(C)NC(=S)N1c1ccccc1 -2.2%
CC(C)Cc1ccc(C(C)C(=N)N)cc1 (stereo unspecified) -2%
CCCS(=O)(=O)N1CCN=C1SCc1cccc(F)c1 0.3%
Cc1noc(C)c1CCC(=O)N1CCCC(CO)(Cc2ccccc2)C1 (stereo unspecified) -1.7%
C=CCc1ccccc1OCC(O)CN1CCN(CCO)CC1 (stereo unspecified) -0.9%
CN(C)Cc1c(O)ccc2c(=O)c(-c3ccccc3Cl)coc12 0.4%
CCCCc1nccn1CCn1ccnc1CCCC 1.5%
COC(=O)C1=C(C)NC(=S)NC1c1ccc(OCC(=O)N2CC(C)OC(C)C2)c(OC)c1 (stereo unspecified) -3.9%
COc1ccc(/C=N/NC(=O)C(C)N(c2ccc(OC)cc2)S(C)(=O)=O)cc1 (stereo unspecified) 2.2%
Cc1[nH]c2ccccc2c1C(=O)C(=O)NCc1nnnn1-c1cccc(F)c1 0.6%
CN(C(=O)COC(=O)Cc1ccccc1[N+](=O)[O-])C1CCS(=O)(=O)C1 (stereo unspecified) -3.3%
O=C(CCS(=O)(=O)c1ccc2c(c1)NC(=O)CS2)NCc1ccccc1Cl 1.6%
O=C(CS(=O)(=O)Cc1ccccc1)Nc1cccnc1 -1.4%
CNc1[nH]ncc1[N+](=O)[O-] -1.1%
Cc1c(/C=N\NC(=O)c2cc3ccccc3o2)c2ccccc2n1C -0.5%
Cc1cc2nc(C)n(CCCNC(=O)Nc3ccccc3)c2cc1C -3.8%
CC1=C(C(=O)N2CCOCC2)CC(CC(=O)NCCCN(C)C)C(=O)N1Cc1ccc(C(C)(C)C)cc1 (stereo unspecified) -2.8%
Cc1cc(F)ccc1S(=O)(=O)Nc1ccc(C(=O)N(C)Cc2ccco2)cc1 2.5%
CC1CCN(C(=O)CN(c2ccc(Oc3ccccc3)cc2)S(C)(=O)=O)CC1 2.5%
CC(C)(C)c1ccc(SCCc2ccncc2)cc1 0%
Cc1ccc(-n2c(C)cc(/C=C(\C#N)C(=O)NCC3CCCO3)c2C)cc1 (stereo unspecified) 0.4%
COc1ccc(NC(=O)COc2ccc(C(=O)OCC(=O)N(C)C3CCS(=O)(=O)C3)cc2OC)cc1 (stereo unspecified) -4.8%
N#Cc1c(-c2ccccc2)nc(SCc2cccc(C(F)(F)F)c2)[nH]c1=O 2.7%
Cc1cc(Cl)ccc1NC(=S)N1CCC(C(N)=O)(N2CCCCC2)CC1 -1.3%
Nc1ccccc1/C=N\N=C/c1ccccc1N -2.4%
COCc1c(C(=O)N/N=C(\C)c2ccncc2)nnn1-c1nonc1N -0.3%
O=C1CCC(CCC(=O)N2CCCC(C(=O)c3ccc(Cl)cc3)C2)=NN1 (stereo unspecified) -3.2%
Cc1ccc(S(=O)(=O)NN=C2CC(C)(C)CC(=O)C2(C)C)cc1 -2.2%
O=C(N/N=C/c1ccccc1O)/C(=C/c1ccccc1)CCO 0.4%
C[C@H]1CN([C@@H](C)CO)C(=O)Cc2cc(NS(C)(=O)=O)ccc2O[C@@H]1CN(C)CC1CC1 1.2%
Cc1ccccc1NC(=O)C(C)OC(=O)CCC(=O)N(CC(C)C)c1c(N)n(CC(C)C)c(=O)[nH]c1=O (stereo unspecified) -1.1%
CCCC1C(=O)N2C(N(C)C)=Nc3ccc(C)cc3N2C1=O (stereo unspecified) -0.2%
COc1ccc(Cc2cc(-c3ccc(F)cc3)n[nH]c2=O)cc1 1.1%
COc1ccccc1NC(=O)C(C)OC(=O)CC1CCCC1 (stereo unspecified) -2.3%
N#Cc1ccccc1-n1c(N)c(C(=O)N2CCCC2)sc1=S 7.5%
COc1ccc(CCNC(=O)c2ccc(CS(=O)(=O)c3ccc(Br)cc3)o2)cc1OC -1.6%
Nc1nonc1-n1nnc(C(=O)N/N=C/C2CCCCC2)c1-c1ccccc1 -0.5%
CCN(CC)CCn1cnc2c1c(=O)n(CCOC(=O)c1cc(OC)c(OC)c(OC)c1)c(=O)n2C -2.8%
Cc1ccnc(N2CCN(C(=O)CSc3nc4ccccc4nc3N3CCCCC3)CC2)c1 7.7%
O=C(Nc1ccc(N2CCCC2=O)cc1)c1cncc(Br)c1 -0.3%
